Data from ChEMBL document CHEMBL1147951, “Synthesis and antimicrobial activity of symmetrical two-tailed dendritic tricarboxylato amphiphiles” (2007).
In brackets after ≈: the same amount, converted by molar mass.

Columns and labels:
Type in all cases: functional
Staphylococcus aureus [1] = assay: Antimicrobial activity against Staphylococcus aureus by broth microdilution assay
How it was run: (§1)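 Twofold dilution series of amphiphile (dissolved in aqueous triethanolamine, pH 8–9) in 1/10-strength Brain Heart Infusion Broth with 0.2% sucrose. Inoculum from a single-colony broth culture, diluted with buffered saline gelatin to No. 1 McFarland turbidity. Incubated at 30 °C; turbidity scored visually on day 4. MIC = lowest concentration giving a prominent visible decrease in turbidity; triplicate.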

Saccharomyces cerevisiae = assay: Antimicrobial activity against Saccharomyces cerevisiae by broth microdilution assay
How it was run: (§2)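 Compounds were dissolved in aqueous triethanolamine (stock pH 8–9) and serially diluted twofold in 1/10-strength BHI broth + 0.2% sucrose. Inocula were adjusted with buffered saline gelatin to McFarland No. 1; for A. niger, spores were scraped from PDA. Plates were incubated at 30 °C and turbidity was scored visually on day 4. MIC, run in triplicate, was the lowest concentration giving a prominent visible decrease in turbidity.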

Staphylococcus aureus [2] = assay: Antimicrobial activity against methicillin-resistant Staphylococcus aureus by broth microdilution assay; how it was run: as §1
Candida albicans = assay: Antimicrobial activity against Candida albicans by broth microdilution assay; how it was run: as §2
Micrococcus luteus = assay: Antimicrobial activity against Micrococcus luteus by broth microdilution assay; how it was run: as §2
[3] = system: Mycolicibacterium smegmatis; assay: Antimicrobial activity against Mycobacterium smegmatis by broth microdilution assay
How it was run: (§3)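 Strains were L. plantarum ATCC 14917, precultured in TSB, and M. smegmatis ATCC 607, precultured in Middlebrook 7H9. Inocula were diluted with buffered saline gelatin to McFarland No. 1. Twofold dilutions of compound in aqueous triethanolamine were made in 1/10-strength BHI broth + 0.2% sucrose and mixed with an equal volume of inoculum. Plates were incubated at 30 °C and scored visually for turbidity on day 4. MIC was determined in triplicate.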

Escherichia coli = assay: Antimicrobial activity against Escherichia coli by broth microdilution assay
How it was run: (§4)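 Strains were E. coli strain C (ATCC 13706) and K. pneumoniae ATCC 4352, grown from a single colony in 1/10-strength BHI broth + 0.2% sucrose and adjusted with buffered saline gelatin to McFarland No. 1. Twofold dilution series of compound in triethanolamine/water used doubled medium and inoculum volumes. Plates were incubated at 37 °C and turbidity was scored visually on day 7. MIC, run in triplicate, was the lowest concentration giving a prominent visible turbidity decrease.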

[4] = system: Lactiplantibacillus plantarum; assay: Antimicrobial activity against Lactobacillus plantarum by broth microdilution assay; how it was run: as §3
Aspergillus niger = assay: Antimicrobial activity against Aspergillus niger by broth microdilution assay; how it was run: as §2
Klebsiella pneumoniae = assay: Antimicrobial activity against Klebsiella pneumoniae by broth microdilution assay; how it was run: as §4
Cryptococcus neoformans = assay: Antimicrobial activity against Cryptococcus neoformans by broth microdilution assay; how it was run: as §2

| SMILES | MIC (Staphylococcus aureus [1]) [µM] | MIC (Saccharomyces cerevisiae) [µM] | MIC (Staphylococcus aureus [2]) [µM] | MIC (Candida albicans) [µM] | MIC (Micrococcus luteus) [µM] | MIC [3] [µM] | MIC (Escherichia coli) [µM] | MIC [4] [µM] | MIC (Aspergillus niger) [µM] | MIC (Klebsiella pneumoniae) [µM] | MIC (Cryptococcus neoformans) [µM] |
| --- | --- | --- | --- | --- | --- | --- | --- | --- | --- | --- | --- |
| CCCCCCCCCN(CCCCCCCCC)C(=O)NC(CCC(=O)O)(CCC(=O)O)CCC(=O)O | > 12000 | 720 (≈ 391 µg/mL) | 12000 (≈ 6510 µg/mL) | > 12000 | 12000 (≈ 6510 µg/mL) | 1400 (≈ 760 µg/mL) | 1400 (≈ 760 µg/mL) | 12000 (≈ 6510 µg/mL) | 5800 (≈ 3150 µg/mL) | > 1000 | 260 (≈ 141 µg/mL) |
| CCCCCCCCCCCN(CCCCCCCCCCC)C(=O)NC(CCC(=O)O)(CCC(=O)O)CCC(=O)O | > 10000 | 5200 (≈ 3110 µg/mL) | 10000 (≈ 5990 µg/mL) | > 10000 | 10000 (≈ 5990 µg/mL) | 650 (≈ 389 µg/mL) | 2600 (≈ 1560 µg/mL) | 10000 (≈ 5990 µg/mL) | 10000 (≈ 5990 µg/mL) | > 950 | > 950 |
| CCCCCCCCCCCCCCCCNC(=O)NC(CCC(=O)O)(CCC(=O)O)CCC(=O)O | 760 (≈ 391 µg/mL) | 550 (≈ 283 µg/mL) | 6100 (≈ 3140 µg/mL) | 47 (≈ 24.2 µg/mL) | > 12000 | 140 (≈ 72.1 µg/mL) | 140 (≈ 72.1 µg/mL) | 6100 (≈ 3140 µg/mL) | 3000 (≈ 1540 µg/mL) | 280 (≈ 144 µg/mL) | 47 (≈ 24.2 µg/mL) |
| CCCCCCCCCCCCCCNC(=O)NC(CCC(=O)O)(CCC(=O)O)CCC(=O)O | 6400 (≈ 3110 µg/mL) | 580 (≈ 282 µg/mL) | 6400 (≈ 3110 µg/mL) | 1600 (≈ 779 µg/mL) | > 13000 | 580 (≈ 282 µg/mL) | 290 (≈ 141 µg/mL) | 6400 (≈ 3110 µg/mL) | 6400 (≈ 3110 µg/mL) | 290 (≈ 141 µg/mL) | 1600 (≈ 779 µg/mL) |
| CCCCCCCCCCCCCCCCCCCCCCNC(=O)NC(CCC(=O)O)(CCC(=O)O)CCC(=O)O | 1300 (≈ 779 µg/mL) | 30 (≈ 18 µg/mL) | 1300 (≈ 779 µg/mL) | 2600 (≈ 1560 µg/mL) | > 10000 | 120 (≈ 71.9 µg/mL) | 120 (≈ 71.9 µg/mL) | 950 (≈ 569 µg/mL) | 5200 (≈ 3110 µg/mL) | 470 (≈ 281 µg/mL) | 5200 (≈ 3110 µg/mL) |
| CCCCCCCCCCN(CCCCCCCCCC)C(=O)NC(CCC(=O)O)(CCC(=O)O)CCC(=O)O | > 11000 | 2700 (≈ 1540 µg/mL) | 11000 (≈ 6280 µg/mL) | > 11000 | 11000 (≈ 6280 µg/mL) | 680 (≈ 388 µg/mL) | 2700 (≈ 1540 µg/mL) | 11000 (≈ 6280 µg/mL) | 11000 (≈ 6280 µg/mL) | > 1000 | 62 (≈ 35.4 µg/mL) |
| CCCCCCCCCCC(CCCCCCCCCC)NC(=O)NC(CCC(=O)O)(CCC(=O)O)CCC(=O)O | – | 2700 (≈ 1580 µg/mL) | – | > 11000 | > 11000 | 330 (≈ 193 µg/mL) | 2700 (≈ 1580 µg/mL) | 5300 (≈ 3100 µg/mL) | 11000 (≈ 6430 µg/mL) | > 11000 | 15 (≈ 8.77 µg/mL) |
| CCCCCCCC(CCCCCCC)NC(=O)NC(CCC(=O)O)(CCC(=O)O)CCC(=O)O | – | 6200 (≈ 3100 µg/mL) | – | 3100 (≈ 1550 µg/mL) | > 12000 | 3100 (≈ 1550 µg/mL) | 3100 (≈ 1550 µg/mL) | 6200 (≈ 3100 µg/mL) | 6200 (≈ 3100 µg/mL) | > 12000 | 1100 (≈ 551 µg/mL) |
| CCCCCCCCC(CCCCCCCC)NC(=O)NC(CCC(=O)O)(CCC(=O)O)CCC(=O)O | – | 3000 (≈ 1590 µg/mL) | – | 740 (≈ 391 µg/mL) | > 12000 | 1500 (≈ 793 µg/mL) | 1500 (≈ 793 µg/mL) | 5900 (≈ 3120 µg/mL) | 5900 (≈ 3120 µg/mL) | > 12000 | 270 (≈ 143 µg/mL) |
| CCCCCCCCCCCCCCCCCCCCNC(=O)NC(CCC(=O)O)(CCC(=O)O)CCC(=O)O | 1400 (≈ 799 µg/mL) | 120 (≈ 68.5 µg/mL) | 1400 (≈ 799 µg/mL) | 2700 (≈ 1540 µg/mL) | > 11000 | 62 (≈ 35.4 µg/mL) | 62 (≈ 35.4 µg/mL) | 1400 (≈ 799 µg/mL) | 680 (≈ 388 µg/mL) | 250 (≈ 143 µg/mL) | 2700 (≈ 1540 µg/mL) |
| CCCCCCCCN(CCCCCCCC)C(=O)NC(CCC(=O)O)(CCC(=O)O)CCC(=O)O | > 12000 | 380 (≈ 196 µg/mL) | 3000 (≈ 1540 µg/mL) | 190 (≈ 97.8 µg/mL) | 3000 (≈ 1540 µg/mL) | 1500 (≈ 772 µg/mL) | 760 (≈ 391 µg/mL) | 1500 (≈ 772 µg/mL) | 380 (≈ 196 µg/mL) | > 1100 | 550 (≈ 283 µg/mL) |
| CCCCCCCCCCCC(CCCCCCCCCCC)NC(=O)NC(CCC(=O)O)(CCC(=O)O)CCC(=O)O | > 10000 | 1300 (≈ 797 µg/mL) | – | > 10000 | > 10000 | 640 (≈ 392 µg/mL) | 2500 (≈ 1530 µg/mL) | 10000 (≈ 6130 µg/mL) | 10000 (≈ 6130 µg/mL) | > 10000 | 7.2 (≈ 4.41 µg/mL) |
| CCCCCCCN(CCCCCCC)C(=O)NC(CCC(=O)O)(CCC(=O)O)CCC(=O)O | > 13000 | 800 (≈ 389 µg/mL) | 3200 (≈ 1560 µg/mL) | 1600 (≈ 779 µg/mL) | 6400 (≈ 3110 µg/mL) | 3200 (≈ 1560 µg/mL) | 3200 (≈ 1560 µg/mL) | 6400 (≈ 3110 µg/mL) | 800 (≈ 389 µg/mL) | > 1200 | 1200 (≈ 584 µg/mL) |
| CCCCCCCCCCCCCCCCCCNC(=O)NC(CCC(=O)O)(CCC(=O)O)CCC(=O)O | 1400 (≈ 760 µg/mL) | 130 (≈ 70.6 µg/mL) | 720 (≈ 391 µg/mL) | 1400 (≈ 760 µg/mL) | > 12000 | 33 (≈ 17.9 µg/mL) | 130 (≈ 70.6 µg/mL) | 1400 (≈ 760 µg/mL) | 1400 (≈ 760 µg/mL) | 260 (≈ 141 µg/mL) | 90 (≈ 48.8 µg/mL) |
| CCCCCCCCCC(CCCCCCCCC)NC(=O)NC(CCC(=O)O)(CCC(=O)O)CCC(=O)O | – | 2800 (≈ 1560 µg/mL) | – | > 11000 | > 11000 | 350 (≈ 195 µg/mL) | 350 (≈ 195 µg/mL) | 5600 (≈ 3120 µg/mL) | 2800 (≈ 1560 µg/mL) | > 11000 | 64 (≈ 35.6 µg/mL) |
| CCCCCCCCCCCCC(CCCCCCCCCCCC)NC(=O)NC(CCC(=O)O)(CCC(=O)O)CCC(=O)O | > 9800 | 610 (≈ 391 µg/mL) | – | > 9800 | > 9800 | 1200 (≈ 769 µg/mL) | 2400 (≈ 1540 µg/mL) | 9800 (≈ 6280 µg/mL) | 9800 (≈ 6280 µg/mL) | > 9800 | 6.9 (≈ 4.42 µg/mL) |
